Experimental data published in ChEMBL document CHEMBL1138842, “Fluorinated phenylcyclopropylamines. 2. Effects of aromatic ring substitution and of absolute configuration on inhibition of microbial tyramine oxidase” (J Med Chem, 2004).
Counter-ions that a name gives are not always drawn.

Columns and labels:
[1] = Ionization constant was determined; format: physicochemical
How it was run: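 Determined by pH-metric titration in 0.1 M KNO₃ at 21 °C.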

[2] = target: T1, Amine oxidase [flavin-containing] A (Homo sapiens, UniProt P21397); test: Inhibitory concentration for human liver monoamine oxidase A
T1 sequence (P21397 whole entry): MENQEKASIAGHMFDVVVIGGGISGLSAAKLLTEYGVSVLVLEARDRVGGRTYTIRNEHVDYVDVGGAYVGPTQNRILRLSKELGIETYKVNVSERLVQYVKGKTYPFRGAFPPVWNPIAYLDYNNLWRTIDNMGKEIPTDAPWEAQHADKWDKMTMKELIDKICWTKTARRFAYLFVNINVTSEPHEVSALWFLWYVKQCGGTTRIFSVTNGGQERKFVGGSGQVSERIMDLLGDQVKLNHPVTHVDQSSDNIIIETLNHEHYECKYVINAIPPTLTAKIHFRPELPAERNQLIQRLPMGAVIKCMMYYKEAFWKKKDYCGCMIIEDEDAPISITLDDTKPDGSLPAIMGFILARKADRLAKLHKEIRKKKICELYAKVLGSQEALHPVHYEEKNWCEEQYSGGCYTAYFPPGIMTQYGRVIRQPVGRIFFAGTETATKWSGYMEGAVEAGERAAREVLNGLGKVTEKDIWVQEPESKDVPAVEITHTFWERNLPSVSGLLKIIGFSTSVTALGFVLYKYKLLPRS

[3] = Inhibitory concentration against tyramine oxidase of Arthrobacter spp.; Competitive inhibition
[4] = target: T2, Amine oxidase [flavin-containing] B (Homo sapiens, UniProt P27338); test: Inhibitory concentration for human liver monoamine oxidase B
T2 sequence (P27338 whole entry): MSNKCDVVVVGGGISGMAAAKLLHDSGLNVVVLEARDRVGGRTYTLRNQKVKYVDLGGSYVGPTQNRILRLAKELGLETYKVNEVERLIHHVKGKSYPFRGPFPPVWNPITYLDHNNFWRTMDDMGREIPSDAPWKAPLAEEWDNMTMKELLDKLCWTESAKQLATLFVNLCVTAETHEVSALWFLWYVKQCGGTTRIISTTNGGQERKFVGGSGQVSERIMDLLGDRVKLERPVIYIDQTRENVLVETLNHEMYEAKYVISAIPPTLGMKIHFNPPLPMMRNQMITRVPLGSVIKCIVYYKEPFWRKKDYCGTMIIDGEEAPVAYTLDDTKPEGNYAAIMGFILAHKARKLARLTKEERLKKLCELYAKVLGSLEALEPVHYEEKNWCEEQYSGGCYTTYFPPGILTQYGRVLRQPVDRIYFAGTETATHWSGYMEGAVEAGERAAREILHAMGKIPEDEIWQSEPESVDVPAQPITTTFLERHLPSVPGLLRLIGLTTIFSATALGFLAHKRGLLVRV

[5] = Inhibitory concentration against tyramine oxidase of Arthrobacter spp.; Not determined.
[6] = Inhibition concentration against tyramine oxidase of Arthrobacter spp.; Partially irreversible inhibition
[7] = Inhibitory concentration against tyramine oxidase of Arthrobacter spp.; Irreversible inhibition

Row | Structure (SMILES) | pKa ([1]; read-out: pKa) | IC50 [3] [µM] | also measured
1 | Cc1ccc([C@@]2(F)C[C@H]2N)cc1 (relative stereo) | 7.41 | 0.39 | IC50 [2]: 6.7 µM; IC50 [4]: 6.7 µM
2 | Cc1ccc([C@@]2(F)C[C@@H]2N)cc1 | 7.04 | – | IC50 [5]: 51 µM
3 | N[C@@H]1C[C@H]1c1ccccc1 (relative stereo) [TRANYLCYPROMINE HYDROCHLORIDE] | 8.47 | 35 | –
4 | N[C@H]1C[C@]1(F)c1ccc(F)cc1 (relative stereo) | 6.88 | – | IC50 [6]: 75 µM
5 | N[C@@H]1C[C@]1(F)c1ccc(F)cc1 (relative stereo) | 7.31 | 8.1 | –
6 | NC1CC1(F)c1ccc(Cl)cc1 (trans isomer) | 7.19 | 3.7 | –
7 | NNC(N)=O [HYDRAZINECARBOXAMIDE] | – | – | IC50 [2]: 6.7 µM
8 | NC1CC1c1ccccc1 (stereo not drawn) | 8.5 | – | IC50 [7]: 33 µM
9 | N[C@H]1C[C@]1(F)c1ccccc1 (relative stereo) | 7.35 | 3.6 | –
10 | N[C@@H]1C[C@]1(F)c1ccccc1 (relative stereo) | 6.98 | – | IC50 [6]: 190 µM
11 | Cl.NC1CC1(F)c1ccc(Cl)cc1 (stereo in doubt) | – | – | pKa [1]: 6.81; IC50 [6]: 89 µM
